Measured values: paper PMC6045486 (ACS Omega, 2018)

Assays:
rat liver TrxR = biological target: T1, rat liver TrxR (Rattus norvegicus, UniProt O89049); experiment: TrxR inhibition assay in cell-free system; format: biochemical; settings: for inhibition of TrxR: cell-free, rat liver TrxR
T1 sequence (O89049 1-499): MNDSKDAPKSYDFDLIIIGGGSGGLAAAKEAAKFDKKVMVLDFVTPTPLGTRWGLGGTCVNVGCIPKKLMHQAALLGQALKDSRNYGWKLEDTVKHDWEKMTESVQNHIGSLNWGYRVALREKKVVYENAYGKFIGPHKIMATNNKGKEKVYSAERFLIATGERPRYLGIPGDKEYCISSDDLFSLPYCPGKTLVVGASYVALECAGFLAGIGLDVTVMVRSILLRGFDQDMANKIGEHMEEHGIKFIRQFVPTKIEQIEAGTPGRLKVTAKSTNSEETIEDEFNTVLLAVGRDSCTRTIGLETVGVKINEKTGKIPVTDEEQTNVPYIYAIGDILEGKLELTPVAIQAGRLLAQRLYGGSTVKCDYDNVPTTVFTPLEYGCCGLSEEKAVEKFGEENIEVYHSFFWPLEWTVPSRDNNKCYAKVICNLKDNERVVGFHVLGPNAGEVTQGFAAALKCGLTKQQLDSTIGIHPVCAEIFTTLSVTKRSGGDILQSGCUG
Outline: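 Rat liver TrxR (50 nM) was preincubated at 37 °C for 30 min with 100 μM NADPH and test compound (5–100 μM) in 50 mM Tris–HCl, 1 mM EDTA, pH 7.4 (4% DMSO final). DTNB was then added and TNB formation followed at A412 for 5 min, against a no-enzyme blank and a compound blank. Activity is given as % of control. For reversibility, NADPH was varied 10–100 μM with compound fixed at 50 μM (Lineweaver–Burk).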

CHO cells [1] = experiment: Single-cell alkaline gel electrophoresis; format: cell-based, Chinese Hamster; settings: 10 μM for 2 h, 4 Gy, 0 to 60 min
Outline: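 CHO cells pretreated with 10 μM test compound for 2 h were washed, then irradiated at 4 Gy (⁶⁰Co, 1 Gy/min) in serum-free medium, with 10% FBS re-added afterwards. At 0, 30 and 60 min, about 15 000 cells in 0.8% low-melting agarose were lysed, electrophoresed under alkaline conditions and stained with SYBR Green II. Tail length and olive tail moment were measured in about 50 cells per slide. Mean ± SEM, n = 3.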

CHO cells [2] = experiment: MTT cytotoxicity assay, CHO; format: cell-based, Chinese Hamster; settings: read-out: IC50 (half maximal concentration to inhibit proliferation by 50%), 48 h
Outline: (§1)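 Cells kept in DMEM with 10% FBS and penicillin/streptomycin at 37 °C in 5% CO2. About 2 × 10^3 cells per well, 12 h attachment, then test compound at 5–100 μM (from DMSO stock; 0.1% DMSO final) for 48 h. MTT absorbance read at 570 nm, with % cytotoxicity relative to the 0.1% DMSO control. Mean ± SEM, n = 3.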

splenic lymphocytes = experiment: MTT cytotoxicity assay, splenic lymphocytes; format: cell-based, BALB/c mice; settings: read-out: IC50 (half maximal concentration to inhibit proliferation by 50%), 48 h
Outline: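 Splenic lymphocytes freshly isolated from BALB/c mice and kept in RPMI-1640 with FBS and antibiotics at 37 °C in 5% CO2. About 2 × 10^3 cells per well, 12 h, then test compound at 5–100 μM (0.1% DMSO final) for 48 h. MTT absorbance read at 570 nm, with % cytotoxicity relative to the DMSO control. Mean ± SEM, n = 3.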

MCF7 cells [3] = experiment: MTT cytotoxicity assay, MCF7; format: cell-based, human; settings: read-out: IC50 (half maximal concentration to inhibit proliferation by 50%), 48 h
Outline: as §1

cells = experiment: Toxicity in cells; format: cell-based; settings: up to a concentration of 10 μM
Outline: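 Cells were seeded at about 2 × 10³ per well and allowed to attach for 12 h. Lines were CHO, A549 and MCF7 in DMEM with 10% FBS, or fresh BALB/c mouse splenic lymphocytes in RPMI-1640. Cells were then exposed to test compound (5–100 μM, 0.1% DMSO) for 48 h. MTT was read at 570 nm, with % cytotoxicity taken versus control. Mean ± SEM, n = 3.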

[4] = tested on: γ-glutamyl-cysteine ligase (γ-GCL); experiment: mRNA expression of γ-GCL by RT-PCR in MCF7 cells; format: cell-based, human; settings: MCF7, 25 μM, 48 h
Outline: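 MCF7 cells were exposed to 25 μM test compound for 48 h. Total RNA was extracted with TRI reagent, and about 2 μg was reverse-transcribed. SYBR Green real-time PCR used γ-GCL-specific primers. CT values were normalised to β-actin and expression expressed relative to control. Mean ± SEM, n = 3.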

Chemical stability [5] = format: physicochemical; settings: 10 μM, cell culture medium with 10% FBS, 1% DMSO, 37 °C, in 2.5 h
MCF7 cells [6] = experiment: Intracellular redox state: ratio of GSH and GSSG in MCF7 cells; format: cell-based, human; settings: MCF7, 25 μM, 48 h
Outline: (§2)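 MCF7 cells were grown in DMEM with 10% FBS at 37 °C and 5% CO2, then exposed to 25 μM test compound (0.1% DMSO) for 48 h. Lysates were made in CelLytic M with protease inhibitor cocktail. About 100 μg protein was used for GSH, GSSG, GPx, GST and GR determinations, with protein measured by Bradford. Mean ± SEM, n = 3, versus DMSO control.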

[7] = tested on: glutathione S-transferase (GST); experiment: GST activity level in MCF7 cells; format: cell-based, human; settings: MCF7, 25 μM, 48 h
Outline: as §2

Chemical stability [8] = format: physicochemical; settings: 10 μM, phosphate buffer pH 7.4, 1% DMSO, 37 °C, within 1 h
CHO cells [9] = experiment: Radiation-induced intracellular ROS level; format: cell-based, Chinese Hamster; settings: 10 μM for 2 h, 2 Gy, 30 min postirradiation
Outline: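 CHO cells were pretreated with 10 μM test compound for 2 h and then γ-irradiated. At 30 min postirradiation, 1 × 10⁴ cells were loaded with DCFDA (5 μM) for 30 min at 37 °C. DCF fluorescence was read on a plate reader (excitation 488 nm, emission 530 nm).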

[10] = biological target: T2, thioredoxin reductase (TrxR) (Homo sapiens, UniProt Q16881); experiment: TrxR activity level in MCF7 cells; format: cell-based; settings: MCF7, 25 μM, 48 h
T2 sequence (Q16881 151-649 limits assumed): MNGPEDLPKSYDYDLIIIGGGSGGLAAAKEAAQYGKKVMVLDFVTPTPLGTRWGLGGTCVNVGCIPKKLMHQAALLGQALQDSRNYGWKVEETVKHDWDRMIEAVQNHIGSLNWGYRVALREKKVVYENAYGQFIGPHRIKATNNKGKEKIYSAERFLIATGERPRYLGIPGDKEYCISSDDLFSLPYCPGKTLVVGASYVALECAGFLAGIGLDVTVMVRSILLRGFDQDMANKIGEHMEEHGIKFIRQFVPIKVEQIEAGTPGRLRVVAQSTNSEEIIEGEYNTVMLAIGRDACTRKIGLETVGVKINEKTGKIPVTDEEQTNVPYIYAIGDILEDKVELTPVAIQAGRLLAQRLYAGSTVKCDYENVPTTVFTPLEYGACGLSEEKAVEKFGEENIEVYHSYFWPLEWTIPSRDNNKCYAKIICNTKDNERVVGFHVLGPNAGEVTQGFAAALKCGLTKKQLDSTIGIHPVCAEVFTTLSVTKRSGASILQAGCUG
Outline: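 MCF7 lysates were prepared in CelLytic M with protease inhibitors after 48 h exposure to 25 μM test compound (0.1% DMSO). Thioredoxin reductase activity in about 100 μg protein was measured with a commercial kit; protein was measured by Bradford. Mean ± SEM, n = 3, versus DMSO control.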

A549 cells = experiment: MTT cytotoxicity assay, A549; format: cell-based, human; settings: read-out: IC50 (half maximal concentration to inhibit proliferation by 50%), 48 h
Outline: as §1

CHO cells [11] = experiment: Radiation-induced micronuclei assay and NDI in CHO cells; format: cell-based, Chinese Hamster; settings: 4 Gy; for reduction in radiation-induced micronuclei formation: pretreatment 2 h, 18 h postirradiation
Outline: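 CHO cells were pretreated with test compound (2.5–10 μM; 10 μM for NDI) for 2 h, washed with PBS and placed in serum-free medium. They were given 4 Gy ⁶⁰Co γ-rays at 1 Gy/min, then returned to 10% FBS. Cytochalasin B (4 μg/mL) was present for 18 h, and cells were stained with acridine orange. Micronuclei were scored in 500 binucleated cells. NDI was calculated from counts of mono- to tetranucleated cells among ≥500 viable cells.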

[12] = tested on: glutathione peroxidase (GPx); experiment: GPx activity level in MCF7 cells; format: cell-based, human; settings: MCF7, 25 μM, 48 h
Outline: as §2

Hispolon [HS]
nature of TrxR inhibition (rat liver TrxR; NADPH competition experiment, Lineweaver–Burk): reversible inhibition
inhibition of TrxR (rat liver TrxR; 100 μM): 85–95%
inhibition of TrxR (rat liver TrxR; up to a concentration of 50 μM): 15–25%
Vmax (rat liver TrxR; compound 50 μM, NADPH 10–100 μM, unaffected versus control reaction): 1 nmol/min
DNA damage parameters (TL, OTM) compared to radiation control (CHO cells [1]): significant decrease
IC50 (CHO cells [2]): > 100 µM
IC50 (splenic lymphocytes): > 100 µM
IC50 (MCF7 cells [3]): 42 µM
toxicity in cells (cells): < 10%
mRNA expression of γ-GCL compared to control cells [4]: marginal increase
degraded in culture medium (10% FBS) (Chemical stability [5]): ~30%
increase in GSH/GSSG (MCF7 cells [6]): did not cause any significant change
inhibition of GST activity [7]: did not cause any significant change
degraded in phosphate buffer (Chemical stability [8]): 65%
reduction in the ROS level compared to radiation control (CHO cells [9]): 40%
percent inhibition in TrxR activity [10]: 58%
IC50 (A549 cells): 68 µM
Nuclear division index (NDI) compared to radiation control (CHO cells [11]; 10 μM for 2 h): did not affect this much
reduction in radiation-induced micronuclei formation (CHO cells [11]; 7.5 μM): 20%
reduction in radiation-induced micronuclei formation (CHO cells [11]; 10 μM): 22%
reduction in radiation-induced micronuclei formation (CHO cells [11]; up to 5 μM): did not affect
inhibition of GPx activity [12]: did not cause any significant change
